# Assay outcomes deposited in PubChem by several laboratories.
# GRK2 aptamer HTS – compounds blocking aptamer binding on GRK2 – biochemical, human GRK2, bead flow cytometry, HTS, primary screen | inhibition of aptamer binding, % at 10 µM | hit rate 0.59% among 330,000 | FAM-aptamer displacement from GRK2;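 active = inhibition of aptamer binding above 40%, roughly 3 SD of noise, on plates passing a quality check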;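 note: median bead fluorescence of bound FAM aptamer so fluorescent compounds give negative values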
# Scp1 inh – Scp-1 phosphatase inhibitors, primary screen, biochemical, colorimetric, uHTS | Carboxy-terminal domain RNA polymerase II polypeptide A small phosphatase 1 (Homo … | Recombinant Scp1, phosphopeptide, malachite green phosphate absorbance | inhibition, % at 20 µM | hit rate 0.88% among 340,000 | AID 493091, 2011;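 active = inhibition above about 50% at 20 µM, limit read from the data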
# Target sequence (Q9GZU7 76-261 limits assumed): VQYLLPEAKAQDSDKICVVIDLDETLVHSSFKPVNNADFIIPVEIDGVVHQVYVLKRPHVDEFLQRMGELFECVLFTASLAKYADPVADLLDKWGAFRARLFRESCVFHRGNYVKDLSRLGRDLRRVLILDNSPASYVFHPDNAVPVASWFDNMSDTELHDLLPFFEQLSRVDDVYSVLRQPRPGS
#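 Material – SCP-1 phosphatase catalytic domain, residues 76-261 · Buffer or medium – Acidic Tris acetate buffer with magnesium and detergent · Also added – Phospho 17-mer peptide substrate · Compound – single 20 µM dose, 1% DMSO · Times – 45 min room-temperature reaction, 5 min colour, 30 min stabiliser · Technique – Phosphate-binding colour reagent, absorbance read at 630 nm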
# LMPTP inh – LMPTP phosphatase inhibitors, primary screen, biochemical, fluorescence intensity, uHTS; hit rate 0.22% among 360,000; recombinant LMPTP-A, OMFP fluorogenic substrate; AID 651560, 2012; Low molecular weight phosphotyrosine protein phosphatase (Homo sapiens), P24666; inhibition, % at 20 µM;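 active = compounds that cut the enzyme signal by at least half of the control window in the single-dose screen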
# Target sequence (P24666 whole entry, looked up): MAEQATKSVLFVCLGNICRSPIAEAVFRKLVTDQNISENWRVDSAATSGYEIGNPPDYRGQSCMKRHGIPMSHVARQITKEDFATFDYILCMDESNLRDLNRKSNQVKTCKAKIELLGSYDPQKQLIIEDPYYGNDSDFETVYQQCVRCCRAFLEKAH
#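 Test system: LMPTP-A, protein tyrosine phosphatase of low molecular weight; Input: 0.625 nM enzyme; Incubation: 50 min dark incubation at room temperature; Signal: endpoint fluorescence intensity from OMFP dephosphorylation; Read-out basis: % inhibition versus control wells.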
# DNMT1 block – human DNMT1 methyltransferase inhibitors, primary screen, biochemical, molecular beacon, fluorescence, HinP1I cleavage, uHTS; DNA (cytosine-5)-methyltransferase 1 (Homo sapiens), P26358; inhibition (reported as % activation of signal), % at 10 µM; hit rate 0.83% among 360,000; AID 588458, 2011; in the data active = inhibition above about 50%
# SUMO1-SIM PPI – modulators of SUMO1 protein-protein interactions, primary screen, biochemical, uHTS | Small ubiquitin-related modifier 1 (Homo sapiens), P63165 | SUMO1 binding to a labelled peptide, TR-FRET, 1 h | inhibition, % at 20 µM | hit rate 0.33% among 360,000 | AID 602429, 2012; in the data active = inhibition above about 37%
# Target sequence (P63165 whole entry, looked up): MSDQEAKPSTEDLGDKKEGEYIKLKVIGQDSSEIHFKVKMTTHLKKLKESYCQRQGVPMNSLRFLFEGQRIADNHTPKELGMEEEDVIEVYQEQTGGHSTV
# STEP block – STEP phosphatase inhibitors, primary screen, biochemical, fluorescence intensity, uHTS. Tyrosine-protein phosphatase non-receptor type 5 (Homo sapiens), P54829. recombinant STEP, OMFP fluorogenic substrate. inhibition, % at 20 µM. hit rate 0.25% among 360,000;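 active = inhibition at 20 µM, scaled per plate between control wells, above about 37%, limit read from the data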
#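 Assay system: isolated STEP enzyme / Timing: 20 min at room temperature, dark / Doses: 20 µM, 1% DMSO / Technique: fluorescence intensity, excitation 480 nm, emission 540 nm / Reagent: fluorogenic phosphatase substrate OMFP at 25 µM final / Measure: percent inhibition scaled to no-enzyme and uninhibited-enzyme controls, plate-pattern corrected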
# GRK2 CP1 – GRK2 aptamer-displacing inhibitors, retest, confirmation, biochemical, cherry pick 1, bead flow cytometry; aptamer displacement, % at 10 µM; bead-bound GRK2, FAM-aptamer displacement; shares compounds with GRK2 aptamer HTS; hit rate 4% among 2,000;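 active = aptamer displacement above 40%, near three times the noise of non-fluorescent compounds, on plates passing quality checks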;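 note: negative values mostly reflect intrinsic compound fluorescence rather than true enhancement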
# Aptamer quench SP – aptamer fluorescence quenching in GRK2 counter-screen; shares compounds with GRK2 aptamer HTS; Carboxyfluorescein RNA aptamer on beads, flow cytometry quenching; hits give low values; fluorescence response (% of DMSO), % at 10 µM; 2,000 tested, under 10 active; AID 504580;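 active = compounds that quench the bead-bound fluorescent RNA probe, cutting fluorescence to under half of the solvent control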;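 note: counterscreen run without GRK2 so only probe quenching by compound is measured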
# Numbers stand for hits; 0 = inactive; - = no result shown. A selection: hits, their analogues and other compounds. The true share with any hit is near 2.1%.
SMILES,GRK2 aptamer HTS,Scp1 inh,LMPTP inh,DNMT1 block,SUMO1-SIM PPI,STEP block,GRK2 CP1,Aptamer quench SP
Cc1cccc(C)c1NC(=O)CNC(=O)c1cn(-c2ccccc2)nc1-c1ccccc1,0,0,0,0,0,0,-,-
CN(Cc1ccccc1)Cc1nc2c(c(=O)n(C)c(=O)n2C)n1CCc1ccccc1,0,0,0,0,0,0,0,0
O=C(N/N=C/c1cccnc1)c1ccccc1Cl,0,0,0,0,0,0,-,-
CCc1nnc(NC(=O)C2c3ccccc3Oc3ccccc32)s1,0,0,0,0,0,0,-,-
CCN(CC)S(=O)(=O)c1ccc(NC(=O)COC(=O)CNC(=O)C2CCCCC2)cc1,-,0,0,0,0,0,-,-
CCCOc1ccc(NC(=O)CC2C(=O)N(CC)C(=S)N2CCNC(C)=O)cc1 (centres undefined),0,0,0,0,0,0,-,-
COc1ccc(NC(=O)CSc2ccccc2)c([N+](=O)[O-])c1,0,0,0,0,0,0,-,-
CC1(C(=O)NCc2cccc(Cl)c2)Cc2c(-c3cccc(C(N)=O)c3)ccnc2O1 (centres undefined),-,-,0,0,0,0,-,-
CCc1ccc(CN(C)CC(=O)Nc2ccc(S(=O)(=O)N3CCOCC3)cc2)cc1,99,0,0,0,0,0,0,0
CCOc1cc(N2CCOCC2)c(OCC)cc1NC(=O)c1cc(S(=O)(=O)N2CCOCC2)ccc1Cl,-,0,0,0,0,0,0,0
O=C(Nc1ccc2ccccc2c1)C(c1ccc(C(F)(F)F)cc1)n1c(=O)c(-c2cc3ccccc3[nH]2)nc2ccccc21 (centres undefined),-,-,0,-,0,-,-,-
COCCN1C(=O)CCC1(C)c1nnnn1-c1ccc2c(c1)OCCO2 (centres undefined),-,-,0,-,0,-,-,-
O=C(COC(=O)Cc1ccc(-c2ccccc2)cc1)NCc1ccccc1,0,0,0,0,0,0,0,0
Cc1cccc(NC(=O)COC(=O)c2ccc(S(=O)(=O)N3CCCCCC3)cc2)c1,-,0,0,0,0,0,0,0
COC(=O)C(C)Sc1n[nH]c(=S)s1 (centres undefined),0,0,0,0,0,0,-,-
Cc1ccc(C(=O)Nc2cccc(-c3ccc(N4CCOCC4)nn3)c2)cc1C,0,0,0,0,0,0,0,0
O=C(Oc1ccc(Cl)c2ccccc12)N1CCCCC1,99.0,0,0,0,0,0,0,0
COc1ccc(CCN2CC(C(=O)Nc3cccc(C(C)=O)c3)CC2=O)cc1OC (centres undefined),0,0,0,0,0,0,-,-
O=C(O)CC(NC(=O)C12CC3CC(CC(C3)C1)C2)c1ccc(F)cc1 (centres undefined),88.0,0,0,0,0,0,0,0
CCn1nc(NC(=O)C(C)(C)C)c2cc3cccc(C)c3nc21,50.0,0,0,0,0,0,0,0
CCCOc1ccc(F)cc1-c1cc(C(=O)Nc2ccc(OC)cc2C)[nH]n1,-,-,0,0,0,0,-,-
O=[N+]([O-])c1ccc(N2CCN(c3ccc(Cl)nn3)CC2)cc1NC1CC1,64.0,0,0,0,0,0,0,0
O=C(COc1ccc(Cl)cc1)Nc1cccc(-c2ccc(N3CCOCC3)nn2)c1,0,0,0,0,0,0,0,0
Cc1cccc(C)c1-n1nnnc1C1c2ccccc2C(=O)N1CCCN1CCOCC1 (centres undefined),-,-,0,-,0,-,-,-
COc1cccc(-n2c(SCC(=O)O)nnc2-c2cccnc2)c1,62,0,0,0,0,0,0,0
SMILES,GRK2 aptamer HTS,Scp1 inh,LMPTP inh,DNMT1 block,SUMO1-SIM PPI,STEP block,GRK2 CP1,Aptamer quench SP
C=CCOc1ccc(C2C(C(=O)c3ccco3)=C(O)C(=O)N2c2nnc(C)s2)cc1 (centres undefined),73,0,0,0,0,0,0,0
O=S(=O)(Nc1nc2cc3c(cc2nc1Cl)OCCO3)c1ccccc1,48,0,0,0,0,0,0,0
COc1ccc(Nc2nc(NC(C)C)nc3ccsc23)cc1OC,-,-,0,0,0,0,-,-
Cc1cc(NC(=O)c2ccccc2C)n(-c2cccc(F)c2)n1,100,0,0,0,0,0,0,0
N#Cc1ccccc1S(=O)(=O)N1CCN(C(=O)CN(Cc2ccco2)Cc2cccs2)CC1,-,-,0,0,0,0,-,-
COCCN(C(=O)COC(=O)/C=C/c1ccc(SC)cc1)c1c(N)n(Cc2ccccc2)c(=O)[nH]c1=O,-,0,0,0,0,0,-,-
O=[N+]([O-])c1cc(-c2ccc(/C=N/n3cnnc3)o2)ccc1Cl,0,0,0,0,0,0,-,-
COC(=O)c1ccccc1Nc1ccccc1,54,0,0,0,0,0,0,0
O=C(C[n+]1cccc2ccccc21)c1ccc([N+](=O)[O-])cc1,0,0,0,0,0,0,-,-
Cc1cc(C)c(OCC(=O)OCC(=O)NCc2ccco2)c(C)c1,-,-,0,0,0,0,-,-
O=C(O)CC(C(=O)O)N1C(=O)/C(=C/c2ccc(-c3nc4ccccc4s3)o2)SC1=S (centres undefined),44,80,0,107,87,63,0,0
CCCCn1nnc(NC(=O)Cc2ccc(Cl)cc2)n1,0,0,0,0,0,0,-,-
CCn1cc(C(=O)N2CC(C)CC(C)C2)c(=O)c2cc(S(=O)(=O)N(C)C)ccc21 (centres undefined),0,0,0,0,0,0,-,-
COc1ccc(CN(C)C[C@H]2OCCCC[C@H](C)Oc3ccc(NC(=O)CCC(F)(F)F)cc3C(=O)N([C@@H](C)CO)C[C@@H]2C)cc1,-,-,0,0,0,0,-,-
COc1ccccc1N1CCN(S(=O)(=O)c2ccc3c(c2)NC(=O)C(C)S3)CC1 (centres undefined),0,0,0,0,0,0,-,-
Cc1ccc(CNC(=O)CN2C(=O)NC(C)(c3cccc(Br)c3)C2=O)cc1 (centres undefined),56.0,0,0,0,0,0,0,0
N/C(=N\OC(=O)c1ccc(OCC(F)(F)F)nc1)c1ccc(Cl)cc1,0,0,0,0,0,0,-,-
O=C(CCN1CCOCC1)N1CCc2c([nH]c3ccccc23)C1c1cccc(Cl)c1 (centres undefined),0,0,0,0,0,0,0,0
CCc1nc2ccc(C(=O)NCc3cccs3)cn2c1N(C)Cc1nccs1,-,-,0,0,0,0,-,-
Cc1ccccc1C(=O)NNC(=O)c1cccc([N+](=O)[O-])c1,60,0,0,0,0,0,0,0
